Assay results as given in ChEMBL document CHEMBL2321795, “Solubility-driven optimization of (pyridin-3-yl) benzoxazinyl-oxazolidinones leading to a promising antibacterial agent” (J Med Chem, 2013).
≈ marks a conversion by molar mass, not a printed value.

Columns and labels:
Format in all cases: functional
[1] = tested on: Enterococcus faecalis; assay: Antibacterial activity against Enterococcus faecalis after 16 hrs by NCCLS agar dilution method
Procedure, shortened: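 Agar dilution MIC per NCCLS, 6 E. faecalis strains. Stock was 320 μg/mL in 50% water/DMSO, serially 2-fold diluted in sterile water, then 10-fold into Mueller–Hinton agar to give 16–0.03125 μg/mL final. Inocula came from MH broth cultures grown 8 h at 35 °C, adjusted to 0.5 McFarland and spotted by multipoint inoculator. Plates were read after 16 h at 35 °C.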

[2] = tested on: Streptococcus pneumoniae; assay: Antibacterial activity against penicillin-resistant Streptococcus pneumoniae after 16 hrs by NCCLS agar dilution method
Procedure, shortened: (§1)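 Agar dilution MIC. Stocks were 320 μg/mL in 50% aqueous DMSO, 2-fold serially diluted in sterile water, then diluted 10-fold into Mueller–Hinton agar to give 16–0.03125 μg/mL final. Organisms were grown in MH broth at 35 °C for 8 h and adjusted to 0.5 McFarland. They were spotted onto drug-containing plates with a multipoint inoculator and incubated at 35 °C for 16 h. Linezolid was the positive control.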

[3] = tested on: Staphylococcus epidermidis; assay: Antibacterial activity against methicillin-sensitive Staphylococcus epidermidis after 16 hrs by NCCLS agar dilution method; procedure, shortened: as §1
[4] = tested on: Staphylococcus aureus; assay: Antibacterial activity against methicillin-sensitive Staphylococcus aureus after 16 hrs by NCCLS agar dilution method; procedure, shortened: as §1
[5] = tested on: Staphylococcus aureus; assay: Antibacterial activity against methicillin-resistant Staphylococcus aureus after 16 hrs by NCCLS agar dilution method; procedure, shortened: as §1
[6] = tested on: Staphylococcus epidermidis; assay: Antibacterial activity against methicillin-resistant Staphylococcus epidermidis after 16 hrs by NCCLS agar dilution method; procedure, shortened: as §1
[7] = tested on: Staphylococcus aureus; assay: Antibacterial activity against Staphylococcus aureus ATCC 29213 after 16 hrs by NCCLS agar dilution method; conditions: ATCC 29213, 16 h; procedure, shortened: as §1
[8] = tested on: Enterococcus faecium; assay: Antibacterial activity against linezolid-resistant Enterococcus faecium after 16 hrs by NCCLS agar dilution method; procedure, shortened: as §1
[9] = tested on: Staphylococcus epidermidis; assay: Antibacterial activity against linezolid-resistant Staphylococcus epidermidis after 16 hrs by NCCLS agar dilution method; procedure, shortened: as §1
[10] = tested on: Enterococcus faecalis; assay: Antibacterial activity against linezolid-resistant Enterococcus faecalis after 16 hrs by NCCLS agar dilution method; procedure, shortened: as §1
[11] = tested on: Staphylococcus aureus; assay: Antibacterial activity against linezolid-resistant Staphylococcus aureus after 16 hrs by NCCLS agar dilution method; procedure, shortened: as §1

Row | Structure (SMILES) | MIC [1] [µg/mL] | MIC [2] [µg/mL] | MIC [3] [µg/mL] | MIC [4] [µg/mL] | MIC [5] [µg/mL] | MIC [6] [µg/mL] | MIC [7] [µg/mL] | MIC [8] [µg/mL] | MIC [9] [µg/mL] | MIC [10] [µg/mL] | MIC [11] [µg/mL]
1 | O=C1O[C@@H](CO)[C@@H]2COc3cc(-c4ccc(C(F)(F)F)nc4)ccc3N12 | > 16 | > 16 | > 16 | > 16 |  |  |  |  |  |  | 
2 | CC(C)(O)c1ccc(-c2ccc3c(c2)OC[C@H]2[C@H](CO)OC(=O)N32)cn1 | 4 (≈ 11.2 µM) | 2 (≈ 5.61 µM) | 1 (≈ 2.81 µM) | 1 (≈ 2.81 µM) | 1 (≈ 2.81 µM) | 2 (≈ 5.61 µM) |  |  |  |  | 
3 | CC(=O)c1ccc(-c2ccc3c(c2)OC[C@H]2[C@H](CO)OC(=O)N32)cn1 | 2 (≈ 5.88 µM) | 8 (≈ 23.5 µM) | 4 (≈ 11.8 µM) | 2 (≈ 5.88 µM) | 2 (≈ 5.88 µM) | 4 (≈ 11.8 µM) |  |  |  |  | 
4 | O=C1O[C@@H](CO)[C@@H]2COc3cc(-c4ccc(C(O)CO)nc4)ccc3N12 (some centres not stated) | 1 (≈ 2.79 µM) | 0.5 (≈ 1.4 µM) | 0.5 (≈ 1.4 µM) | 0.5 (≈ 1.4 µM) | 0.5 (≈ 1.4 µM) | 0.5 (≈ 1.4 µM) | 0.5 (≈ 1.4 µM) | 4 (≈ 11.2 µM) | 8 (≈ 22.3 µM) | 4 (≈ 11.2 µM) | 16 (≈ 44.6 µM)
5 | O=C1O[C@@H](CO)[C@@H]2COc3cc(-c4ccc(N5C[C@@H]6CCCN[C@@H]6C5)nc4)ccc3N12 | 16 (≈ 37.9 µM) | 8 (≈ 18.9 µM) | 4 (≈ 9.47 µM) | 4 (≈ 9.47 µM) | 8 (≈ 18.9 µM) | 4 (≈ 9.47 µM) |  |  |  |  | 
6 | O=C1O[C@@H](CO)[C@@H]2COc3cc(-c4ccc(Cn5cnnn5)nc4)ccc3N12 | 4 (≈ 10.5 µM) | 4 (≈ 10.5 µM) | 1 (≈ 2.63 µM) | 2 (≈ 5.26 µM) | 2 (≈ 5.26 µM) | 1 (≈ 2.63 µM) |  |  |  |  | 
7 | CN1CCN(c2ccc(-c3ccc4c(c3)OC[C@H]3[C@H](CO)OC(=O)N43)cn2)C1=O | 8 (≈ 20.2 µM) | 4 (≈ 10.1 µM) | 2 (≈ 5.05 µM) | 2 (≈ 5.05 µM) | 2 (≈ 5.05 µM) | 4 (≈ 10.1 µM) |  |  |  |  | 
8 | O=C1O[C@@H](CO)[C@@H]2COc3cc(-c4ccc(C(O)C5CC5)nc4)ccc3N12 (some centres not stated) | 2 (≈ 5.43 µM) | 1 (≈ 2.71 µM) | 0.5 (≈ 1.36 µM) | 1 (≈ 2.71 µM) | 1 (≈ 2.71 µM) | 1 (≈ 2.71 µM) |  |  |  |  | 
9 | Cc1cc(N2CCOC2=O)ncc1-c1ccc2c(c1)OC[C@H]1[C@H](CO)OC(=O)N21 | 4 (≈ 10.1 µM) | 2 (≈ 5.03 µM) | 0.5 (≈ 1.26 µM) | 0.5 (≈ 1.26 µM) | 0.5 (≈ 1.26 µM) | 1 (≈ 2.52 µM) |  |  |  |  | 
10 | CC(C)N1CCN(c2ccc(-c3ccc4c(c3)OC[C@H]3[C@H](CO)OC(=O)N43)cn2)C(=O)C1 | 16 (≈ 36.5 µM) | 4 (≈ 9.12 µM) | 2 (≈ 4.56 µM) | 2 (≈ 4.56 µM) | 2 (≈ 4.56 µM) | 2 (≈ 4.56 µM) |  |  |  |  | 
11 | NC1(c2ccc(-c3ccc4c(c3)OC[C@H]3[C@H](CO)OC(=O)N43)cn2)CC1 | 2 (≈ 5.66 µM) | 1 (≈ 2.83 µM) | 1 (≈ 2.83 µM) | 2 (≈ 5.66 µM) | 1 (≈ 2.83 µM) | 1 (≈ 2.83 µM) |  |  |  |  | 
12 | O=C1O[C@H](CO)CN1c1ccc(-c2ccc3c(c2)OC[C@H]2[C@H](CO)OC(=O)N32)cn1 | 0.5 (≈ 1.21 µM) | 0.5 (≈ 1.21 µM) | 0.5 (≈ 1.21 µM) | 0.5 (≈ 1.21 µM) | 0.5 (≈ 1.21 µM) | 0.5 (≈ 1.21 µM) |  |  |  |  | 
13 | O=C1O[C@@H](CO)CN1c1ccc(-c2ccc3c(c2)OC[C@H]2[C@H](CO)OC(=O)N32)cn1 | 0.5 (≈ 1.21 µM) | 0.5 (≈ 1.21 µM) | 0.5 (≈ 1.21 µM) | 0.5 (≈ 1.21 µM) | 0.5 (≈ 1.21 µM) | 0.5 (≈ 1.21 µM) |  |  |  |  | 
14 | CN1CCN(c2ccc(-c3ccc4c(c3)OC[C@H]3[C@H](CO)OC(=O)N43)cn2)C(=O)C1 | 16 (≈ 39 µM) | 4 (≈ 9.75 µM) | 2 (≈ 4.87 µM) | 2 (≈ 4.87 µM) | 2 (≈ 4.87 µM) | 2 (≈ 4.87 µM) |  |  |  |  | 
15 | CC(O)c1ccc(-c2ccc3c(c2)OC[C@H]2[C@H](CO)OC(=O)N32)cn1 (some centres not stated) | 2 (≈ 5.84 µM) | 2 (≈ 5.84 µM) | 1 (≈ 2.92 µM) | 1 (≈ 2.92 µM) | 1 (≈ 2.92 µM) | 1 (≈ 2.92 µM) |  |  |  |  | 
16 | O=C1O[C@@H](CO)[C@@H]2COc3cc(-c4ccc(N5CCC(O)CC5)nc4)ccc3N12 | > 32 | 2 (≈ 5.03 µM) | 4 (≈ 10.1 µM) | 2 (≈ 5.03 µM) | 2 (≈ 5.03 µM) | 2 (≈ 5.03 µM) |  |  |  |  | 
17 | NCc1ccc(-c2ccc3c(c2)OC[C@H]2[C@H](CO)OC(=O)N32)cn1 | 4 (≈ 12.2 µM) | 4 (≈ 12.2 µM) | 1 (≈ 3.05 µM) | 2 (≈ 6.11 µM) | 2 (≈ 6.11 µM) | 0.5 (≈ 1.53 µM) |  |  |  |  | 
18 | CN1C[C@H](c2ccc(-c3ccc4c(c3)OC[C@H]3[C@H](CO)OC(=O)N43)cn2)OC1=O | 2 (≈ 5.03 µM) | 2 (≈ 5.03 µM) | 0.5 (≈ 1.26 µM) | 1 (≈ 2.52 µM) | 1 (≈ 2.52 µM) | 1 (≈ 2.52 µM) |  |  |  |  | 
19 | CCN1CCN(c2ccc(-c3ccc4c(c3)OC[C@H]3[C@H](CO)OC(=O)N43)cn2)CC1 | 4 (≈ 9.74 µM) | 8 (≈ 19.5 µM) | 2 (≈ 4.87 µM) | 4 (≈ 9.74 µM) | 4 (≈ 9.74 µM) | 4 (≈ 9.74 µM) |  |  |  |  | 
